The results in this text go back to ChEMBL document CHEMBL4118027, “Preussilides A-F, Bicyclic Polyketides from the Endophytic Fungus Preussia similis with Antiproliferative Activity” (J Nat Prod, 2017).

≈ marks a conversion by molar mass, not a printed value. Calls of active or inactive are those of the source. No cut-off for these calls is given here.

One assay relates to MCF7. The assay is described as follows: Cytotoxicity against human MCF7 cells assessed as reduction in cell viability after 5 days by MTT assay. As to conditions: MCF7, 120 h. It counts as functional, cell-based. A digest of the protocol:
(§1)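 MTT viability assay run over 5 days on a panel of eight lines (L929, KB3.1, A431, A549, SKOV-3, PC-3, MCF-7, U2OS). IC50 values were derived.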
In general terms: Tetrazolium assays rely on reduction of a dye to a coloured formazan, in cell work by metabolically active cells.

For another assay, the system named is Lepidium sativum. The assay is described as follows: Phytotoxicity against Lepidium sativum assessed as inhibition of seedling germination at 100 ug/disk. It counts as functional, organism-based.
The test system of the next assay is Staphylococcus aureus. The assay is described as follows: Antibacterial activity against Staphylococcus aureus DSM 346 by serial dilution method. It counts as functional, organism-based.
Assay [1] relates to Mycolicibacterium smegmatis. Put plainly: Antibacterial activity against Mycobacterium smegmatis ATCC 700084 by serial dilution method. It counts as functional, organism-based.
Another assay concerns Pseudomonas aeruginosa. Put plainly: Antibacterial activity against Pseudomonas aeruginosa PA14 by serial dilution method. The class given is functional, organism-based.
For the next assay, the system named is SK-OV-3. Put plainly: Cytotoxicity against human SKOV3 cells assessed as reduction in cell viability after 5 days by MTT assay. It counts as functional, cell-based. As to conditions: SK-OV-3, 120 h. In short, it runs like this: as §1
For another assay, the system named is U2OS. Put plainly: Cytotoxicity against human U2OS cells assessed as reduction in cell viability after 5 days by MTT assay. It counts as functional, cell-based. As to conditions: 120 h. A digest of the protocol: as §1
For a further assay, the system named is Wickerhamomyces anomalus. The assay is described as follows: Antifungal activity against Pichia anomala DSM 6766 by serial dilution method. The class given is functional, organism-based.
For the next assay, the system named is Caenorhabditis elegans. Put plainly: Nematicidal activity against Caenorhabditis elegans up to 100 ug/ml. It counts as functional, organism-based.
The test system of assay [2] is L929. Put plainly: Induction of nuclear fragmentation in mouse L929 cells at cytotoxic IC50 by DAPI staining based microscopic method. It counts as functional, cell-based.
For a further assay, the system named is Setaria italica. Put plainly: Phytotoxicity against Setaria italica assessed as inhibition of seedling germination at 100 ug/disk. It counts as functional, organism-based.
In another assay the test system is Micrococcus luteus. The assay is described as follows: Antibacterial activity against Micrococcus luteus DSM 1790 by serial dilution method. It counts as functional, organism-based.
The subject of assay [3] is L929. The assay is described as follows: Cytotoxicity against mouse L929 cells assessed as reduction in cell viability after 5 days by MTT assay. It counts as functional, cell-based. As to conditions: L929, 120 h. A digest of the protocol: as §1
The next assay has as its system PC-3. Put plainly: Cytotoxicity against human PC3 cells assessed as reduction in cell viability after 5 days by MTT assay. The class given is functional, cell-based. The settings on record: PC-3, 120 h. A digest of the protocol:
as §1

For another assay, the system named is Candida albicans. The assay is described as follows: Antifungal activity against Candida albicans DSM 1665 by serial dilution method. The class given is functional, organism-based.
The next assay deals with A549. Put plainly: Cytotoxicity against human A549 cells assessed as reduction in cell viability after 5 days by MTT assay. The class given is functional, cell-based. The settings on record: A549, 120 h. In short, it runs like this: as §1
The subject of the next assay is Escherichia coli. The assay is described as follows: Antibacterial activity against Escherichia coli DSM 498 by serial dilution method. The class given is functional, organism-based.
The test system of a further assay is KB 3-1. The assay is described as follows: Cytotoxicity against human KB3-1 cells assessed as reduction in cell viability after 5 days by MTT assay. It counts as functional, cell-based. As to conditions: KB 3-1, 120 h. In short, it runs like this:
as §1

The subject of another assay is Mucor hiemalis. Put plainly: Antifungal activity against Mucor hiemalis DSM 2656 by serial dilution method. The class given is functional, organism-based.
The test system of assay [4] is Schizosaccharomyces pombe. Put plainly: Antifungal activity against Schizosaccharomyces pombe DSM 70572 by serial dilution method. It counts as functional, organism-based.
Assay [5] has as its system Chromobacterium violaceum. The assay is described as follows: Antibacterial activity against Chromobacterium violaceum DSM 30191 by serial dilution method. It counts as functional, organism-based.
For the next assay, the system named is A-431. Put plainly: Cytotoxicity against human A431 cells assessed as reduction in cell viability after 5 days by MTT assay. It counts as functional, cell-based. As to conditions: A-431, 120 h. In short, it runs like this: as §1
The next assay relates to Bacillus subtilis. The assay is described as follows: Antibacterial activity against Bacillus subtilis DSM 10 by serial dilution method. The class given is functional, organism-based.
The subject of a further assay is Yamadazyma tenuis. The assay is described as follows: Antifungal activity against Candida tenuis MUCL 29892 by serial dilution method. It counts as functional, organism-based.
The subject of another assay is Rhodotorula glutinis. Put plainly: Antifungal activity against Rhodotorula glutinis DSM 10134 by serial dilution method. It counts as functional, organism-based.
A further assay has as its system Aspergillus fumigatus. The assay is described as follows: Antifungal activity against Aspergillus fumigatus DSM 819 by serial dilution method. It counts as functional.
For another assay, the system named is Sclerotinia sclerotiorum. Put plainly: Antifungal activity against Sclerotinia sclerotiorum DSM 1946 at 20 ug/disk after 5 days by disk diffusion assay. It counts as functional, organism-based. In short, it runs like this:
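Disk diffusion on YMG medium seeded with a mycelial suspension of the non-sporulating fungus; paper disks loaded with test material; inhibition zone diameter in mm read after 5 days.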
(Agar diffusion results depend on both activity and mobility in agar.)

Broadly, the IC50 is the concentration that inhibits the measured activity by half. With `COC(=O)/C=C/C(C)=C/C(C)=C/[C@H]1C(C[C@H](C)O)=C(C)C=C2C[C@@H](C)C(=O)[C@@H](C)[C@@H]21`, the IC50 is 55.8 µM in the assay with MCF7; 29.1 µM with SK-OV-3; over 2430 µM with U2OS; 80 µM with L929 [3]; 41.2 µM in the assay on PC-3; 41.2 µM with A549. The IC50 came to 23 µM with KB 3-1 and 55.8 µM in the assay on A-431. Besides, the result (with Lepidium sativum; in the assay with Staphylococcus aureus; in assay [1]; in the assay on Pseudomonas aeruginosa; with Wickerhamomyces anomalus; with Caenorhabditis elegans) was inactive. The result (in the assay with Setaria italica; with Micrococcus luteus; with Candida albicans; in the assay with Escherichia coli; in the assay with Mucor hiemalis; in assay [4]) was inactive. Further, the outcome (in assay [5]; with Bacillus subtilis; in the assay on Yamadazyma tenuis; in the assay on Rhodotorula glutinis) was inactive. The result in the assay with L929 [2] was Active.
Regarding `C/C(=C\c1csc(C)n1)[C@@H]1C[C@@H]2O[C@]2(C)CCC[C@H](C)[C@H](O)[C@@H](C)C(=O)C(C)(C)[C@@H](O)CC(=O)O1` [PATUPILONE], the IC50 in the assay with MCF7 amounted to 0.00015 µM; in the assay on SK-OV-3, 2.36e-05 µM; in the assay on U2OS, 0.000104 µM; in the assay with L929 [3], 0.0017 µM; in the assay with PC-3, 0.00025 µM; with A549, 0.00015 µM. Besides, the figures for the IC50 with KB 3-1 and with A-431 were 6.1e-05 µM and 7.3e-05 µM, respectively.
As to `CC(=O)CC1=C(C)C=C2C[C@@H](C)[C@@H](O)[C@@H](C)[C@@H]2[C@H]1/C=C(C)/C=C(C)/C=C/C(=O)O`, the half-inhibitory concentration (IC50) is 22.1 µM in the assay on MCF7; 32.4 µM with SK-OV-3; over 2510 µM in the assay on U2OS; 17.3 µM in the assay on L929 [3]; 60.2 µM with PC-3; 70.3 µM in the assay with A549. The IC50 was 11.3 µM with KB 3-1 and 35.1 µM with A-431. In addition, the outcome (in the assay on Lepidium sativum; in the assay on Staphylococcus aureus; in [1]; in the assay on Pseudomonas aeruginosa; in the assay on Wickerhamomyces anomalus; in the assay on Caenorhabditis elegans) was inactive. For the same compound, the result (in the assay on Setaria italica; in the assay with Micrococcus luteus; in the assay with Candida albicans; in the assay on Escherichia coli; in the assay with Mucor hiemalis; in [4]) was inactive. In addition, the outcome (in assay [5]; with Bacillus subtilis; with Yamadazyma tenuis; in the assay on Rhodotorula glutinis) was inactive. Moreover, the result with L929 [2] was Active.
The MIC is the least concentration at which growth counts as inhibited. A lower MIC goes with a more susceptible organism. Regarding `C[C@@H]1C[C@@H]([C@H](O)CC2CC(=O)NC(=O)C2)C(=O)[C@@H](C)C1` [CYCLOHEXIMIDE], the lowest concentration to inhibit growth against Aspergillus fumigatus (MIC) was 33.3 µg/mL (≈ 118 µM).
As for NYSTATIN, the inhibition zone (IZ) in the assay on Sclerotinia sclerotiorum amounted to 32 mm.
Consider `COC(=O)/C=C/C(C)=C/C(C)=C/[C@H]1C(CC(C)=O)=C(C)C=C2C[C@@H](C)C(=O)[C@@H](C)[C@@H]21`, for which the IC50 is over 2440 µM in the assay with MCF7; over 2440 µM with SK-OV-3; 22.2 µM with U2OS; 53.6 µM in the assay on L929 [3]; over 2440 µM in the assay on PC-3; over 2440 µM with A549. The IC50 is 51.2 µM in the assay on KB 3-1 and over 2440 µM in the assay with A-431. Besides, the result (in the assay with Lepidium sativum; in the assay with Staphylococcus aureus; in [1]; in the assay with Pseudomonas aeruginosa; in the assay on Wickerhamomyces anomalus; in the assay with Caenorhabditis elegans) was inactive. Besides, the outcome (in the assay with Setaria italica; with Micrococcus luteus; in the assay on Candida albicans; with Escherichia coli; in the assay with Mucor hiemalis; in [4]) was inactive. Further, the result (in assay [5]; in the assay on Bacillus subtilis; with Yamadazyma tenuis; in the assay with Rhodotorula glutinis) was inactive. In the assay on L929 [2], the result was Active.
`CC(=O)CC1=C(C)C=C2C[C@@H](C)C(=O)[C@@H](C)[C@@H]2[C@H]1/C=C(C)/C=C(C)\C=C\C(=O)O`: the IC50 with MCF7 was 15.4 µM; in the assay with SK-OV-3, 20.2 µM; in the assay on U2OS, over 2520 µM; with L929 [3] it was 24.7 µM; with PC-3 it was 45.4 µM; in the assay with A549, 47.9 µM. Besides, the IC50 in the assay with KB 3-1 is 17.4 µM; with A-431 it was 17.9 µM. The outcome (in the assay with Lepidium sativum; in the assay with Staphylococcus aureus; in [1]; in the assay with Pseudomonas aeruginosa; with Wickerhamomyces anomalus; in the assay on Caenorhabditis elegans) was inactive. Further, the outcome (in the assay on Setaria italica; with Micrococcus luteus; in the assay on Candida albicans; in the assay on Escherichia coli; in the assay with Mucor hiemalis; in [4]) was inactive. The result (in [5]; with Bacillus subtilis; in the assay with Yamadazyma tenuis; in the assay with Rhodotorula glutinis) was inactive. In addition, the outcome in the assay with L929 [2] was Active.
